A selection: hits, their analogues and other compounds. The true share with any hit is near 2.3%.
FN deposit inh – fibronectin deposition inhibition; AH1F fibroblasts, Alexa488-fibronectin deposition fluorescence, overnight; inhibition, % at 12.6 µM; 350,000 tested, 0.086% active; AID 743247;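 active = mean inhibition across replicates of 30% or more, regardless of how many single replicates reach that level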
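Material: AH1F fibroblast monolayer depositing Alexa488-labelled fibronectin into matrix / Amount: 10000 AH1F cells per well / Signal: fluorescence 485/525 nm / Medium: DMEM, 2% serum / Compound: single dose, pinned / Incubation: 1 h cell adhesion before compound, then overnight fibronectin incubation / Reagent: Alexa488-FN, 24 nM final / Read-out: inhibition of fibronectin deposition signal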
TROY NFkB inh – blocks TROY-dependent signaling in reporter cells. inhibition, % at 10 µM. AID 1347056. 360,000 tested, 0.98% active. Q293 LMP1-TROYcd NF-kB luciferase reporter, 4 h;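 active = compounds whose plate-normalised and pattern-corrected inhibition of the luciferase reporter signal at the single screening dose is 50% or more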
TWEAK-Fn14 inh – blocks TWEAK-Fn14 interaction in a reporter cell assay | TWEAK-stimulated Fn14 reporter cells, luciferase luminescence, 8 h | inhibition, % at 10 µM | 360,000 tested, 2% active | AID 1159606; in the data active = inhibition above about 50%
LGR2 antag – Drosophila LGR2 receptor signaling inhibition; 380,000 tested, 0.35% active; inhibition, % at 9.99 µM; HEK293 LGR2, CRE-luciferase, bursicon-stimulated, 4 h;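 active = drop in luminescence signal, shown as inhibition above about 50% in the replicate tests, limit read from the data, passing the limit was not always enough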;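 note: agonist challenge used bursicon conditioned medium at about half maximal strength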
EWS-Fli block – blocks EWS/Fli oncoprotein-driven transcription. A673 NR0B1-luciferase reporter, viability-normalised. inhibition, % at 12.6 µM. 350,000 tested, 0.67% active;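 active = mean inhibition of at least 50% after viability correction, with every replicate also passing that limit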;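 note: firefly luciferase signal divided by Alamar Blue viability fluorescence both relative to DMSO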
XiGFP reactiv – activators of X-chromosome reactivation in mouse fibroblasts | AID 743238 | XiGFP mouse fibroblasts, % GFP-positive cells imaging, 3 d; cells co-treated with 5-aza-dC sensitizer; scaled so ellipticine positive control = 100% | activation, % at 7.58 µM | 360,000 tested, 0.055% active;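 active = mean normalized replicate activation at least 10% and every replicate at or above 10%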
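material = 68-5-11 XiGFP fibroblast line | medium = DMEM plus 5-aza-dC sensitizer | schedule = 3 days compound exposure | benchmarks = positive control ellipticine, 6 µM final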
Large screens that a line does not name were inactive.

COCCNC(=O)C(c1cccs1)N(C(=O)Cn1nnc2ccccc21)c1ccccc1 (stereo unspecified)	none (no result: LGR2 antag, EWS-Fli block, XiGFP reactiv)
O=C(c1ccccn1)N1C[C@@H]2[C@H](c3ccccc31)[C@@H](CO)N2C(=O)c1ccccn1	none (no result: FN deposit inh, TROY NFkB inh, TWEAK-Fn14 inh)
COc1ccc(C2CC(c3c(O)cc(C)oc3=O)=NCCS2)c(OC)c1 (stereo unspecified)	none (no result: LGR2 antag, EWS-Fli block, XiGFP reactiv)
NC(=O)N/N=C/c1c(Sc2nnnn2-c2ccccc2)nc2ccccn2c1=O	TWEAK-Fn14 inh 96, LGR2 antag inconclusive
CC(C)NC(=O)N(C)C[C@H]1Oc2ccc(NC(=O)Nc3ccc(C(F)(F)F)cc3)cc2CC(=O)N([C@@H](C)CO)C[C@H]1C	EWS-Fli block 63 (no result: TROY NFkB inh, TWEAK-Fn14 inh)
CCN(CC)CCN(C(=O)c1ccc2c(c1)CCCC2)c1nc2ccc(F)cc2s1	TROY NFkB inh 55
COc1ccc(N=C2NN=C(c3ccc4c(c3)OCCO4)CS2)cc1	none (no result: FN deposit inh, LGR2 antag, EWS-Fli block, XiGFP reactiv)
CC(C)(C)c1ccc(-n2nc(C#N)c(Cl)cc2=O)cc1	FN deposit inh 30, TROY NFkB inh 89, TWEAK-Fn14 inh 105, LGR2 antag 101, EWS-Fli block 58
CN(C)CCC(=O)N1C/C(=C/c2ccccc2)C(=O)/C(=C\c2ccccc2)C1	TROY NFkB inh 59, TWEAK-Fn14 inh 103, LGR2 antag 102, EWS-Fli block 80
COc1ccccc1OCC(=O)/C=C1/N(C)c2ccccc2C1(C)C	none
CN1CCN(C(=O)CCCN2C(=O)/C(=C/c3ccccc3)SC2=S)CC1	none
C[C@H]1CN([C@@H](C)CO)C(=O)c2cc(C#CCN(C)C)cnc2O[C@H]1CN(C)C(=O)c1ccc2c(c1)OCO2	none (no result: TROY NFkB inh, TWEAK-Fn14 inh)
C=CCNc1nc2cc(-c3ccccc3C)sc2c(=O)n1C	EWS-Fli block 63
CCOc1ccc(-c2cnc3ccccc3n2)cc1	TROY NFkB inh 63, TWEAK-Fn14 inh 94, LGR2 antag 90, EWS-Fli block 77
COc1ccc(NC(=O)Cn2ncc(Cl)c(Cl)c2=O)cc1S(=O)(=O)N1CCOCC1	TWEAK-Fn14 inh 74 (no result: FN deposit inh)
COc1ccccc1C(=O)NCc1ccc(-c2nc3ccccc3s2)cc1	TWEAK-Fn14 inh 76 (no result: FN deposit inh)
CC(=O)c1cccc(-c2ccnc3c2CC(C(=O)NCC2CCOCC2)O3)c1 (stereo unspecified)	EWS-Fli block 66
O=C(O)CCC(=O)N1CCN(S(=O)(=O)c2ccc3ccccc3c2)CC1	none
Cc1ccc(S(=O)(=O)N2[C@@H](c3ccc(C(C)(C)C)cc3)C(C(=O)O)=CC[C@H]2c2ccc(Cl)c(Cl)c2)cc1	none (no result: FN deposit inh)
COc1ccc(-c2nnc(SCC(=O)NCCc3ccccc3)o2)cc1	TWEAK-Fn14 inh 87 (no result: FN deposit inh, TROY NFkB inh, LGR2 antag, EWS-Fli block, XiGFP reactiv)
C[C@@H]1CCCCO[C@H](CN(C)C(=O)C2CCCCC2)[C@H](C)CN([C@H](C)CO)C(=O)c2cc(NS(=O)(=O)c3cn(C)cn3)ccc2O1	none (no result: FN deposit inh, TROY NFkB inh, TWEAK-Fn14 inh)
Cc1cc2c(=Cc3ccc(N(C)C)cc3)c3ccccc3n2[n+]1C	TWEAK-Fn14 inh 67
O=C(O)CSCC(=O)Nc1ccc(-c2nc3ccccc3s2)cc1	TWEAK-Fn14 inh 71
Clc1ccccc1Nc1nnc(-c2ccncc2)s1	TROY NFkB inh 60, TWEAK-Fn14 inh 89, LGR2 antag inconclusive
Cc1ccc(C)c(S(=O)(=O)Nc2ccc(O)c3ccccc23)c1	TWEAK-Fn14 inh 85
FC(F)(F)c1ccc(Cl)c(Nc2nnc(-c3ccncc3)s2)c1	none
C[C@@H]1CN([C@H](C)CO)C(=O)c2cc(NS(C)(=O)=O)ccc2O[C@@H]1CN(C)Cc1ccc(Cl)c(Cl)c1	none (no result: FN deposit inh, TROY NFkB inh, TWEAK-Fn14 inh)
COc1ccccc1S(=O)(=O)N[C@H]1CC[C@H](CC(=O)NCc2cc(F)cc(F)c2)O[C@H]1CO	none (no result: FN deposit inh, TROY NFkB inh, TWEAK-Fn14 inh)
COc1ccccc1C#Cc1ccc([C@H]2[C@@H](CO)N3CCCCN(C(=O)C4CCCC4)C[C@@H]23)cc1	none (no result: FN deposit inh, TROY NFkB inh, TWEAK-Fn14 inh, LGR2 antag, XiGFP reactiv)
Cc1cc(=O)oc2cc(OC(=O)c3nn(C(C)C)c(=O)c4ccccc34)ccc12	none (no result: EWS-Fli block)
NC(=O)c1cccc(-c2coc3c(C(=O)NCCc4ccccc4)cccc23)c1	none (no result: LGR2 antag)
CCCSc1ncc(Cl)c(C(=O)Nc2ccc(S(=O)(=O)Nc3ncccn3)cc2)n1	TWEAK-Fn14 inh 58
Cc1ccccc1/C=C/C12NC(=O)CN1c1ccccc1C2(C)C (stereo unspecified)	TWEAK-Fn14 inh 56
Cc1ccc(C(=O)NCCSC(C)(C)C)cc1	TWEAK-Fn14 inh 52 (no result: FN deposit inh, EWS-Fli block, XiGFP reactiv)
CCc1c(C)nc2cc(-c3ccc(Cl)cc3)[nH]n2c1=O	none
C[C@@H](NC(=O)C[C@H]1C=C[C@H](NC(=O)Cc2ccccn2)[C@H](CO)O1)c1ccccc1	none (no result: TROY NFkB inh, TWEAK-Fn14 inh, EWS-Fli block)
Oc1ccc(-c2cnc3c(Nc4cccc(OC(F)(F)C(F)F)c4)nccn23)cc1	none
O=C1OC2(CCCCC2)OC(=O)C1=CNc1nc2ccccc2s1	none (no result: LGR2 antag, EWS-Fli block, XiGFP reactiv)
O=C(COc1ccc2ccc(=O)oc2c1)Nc1cccc(S(=O)(=O)N2CCCCC2)c1	TWEAK-Fn14 inh 53
COc1ccc2oc(=O)c(C(=O)Nc3cccc(C(C)=O)c3)cc2c1	none
O=C(C[C@H]1C=C[C@H](NC(=O)c2cccnc2)[C@H](CO)O1)NCc1ccncn1	none (no result: TROY NFkB inh, TWEAK-Fn14 inh)
CCOc1ccc(/C=C/C(=O)c2ccccc2)cc1OC	none (no result: EWS-Fli block)

Screening results deposited in PubChem BioAssay by several laboratories.
